Data published in article PMC6044872 (ACS Omega, 2017).

What was measured:
[1] = tested on: H292 mucoepidermoid carcinoma cells; test: Flow cytometry binding to H292; type: cell-based, human
Outline: (§1)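 Cells were grown 48 h, trypsinized and washed in PBS with 10% FBS. 1.0 × 10^6 cells in 200 μL antibody solution, 2 h on ice. FITC-labelled anti-mouse IgG 1 h on ice, then three washes and resuspension in PBS/10% FBS. Analysed by flow cytometry; histograms overlaid on isotype control antibody.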

[2] = tested on: MUC1 glycopeptides PDT*R-Tn-20-, 40-, 60-, 100-mer and PDT*R-STn-20-, 40-, 60-, 100-mer; type: binding; settings: ELISA signals with 20-, 60- and 100-mer glycopeptides
Outline: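 Streptavidin (10 μg/mL in 50 mM Tris–HCl, pH 7.5) coated overnight at 4 °C; blocked 2 h at RT. Biotinylated Tn- or STn-glycopeptides (20-, 40-, 60-, 100-mer) captured overnight at 4 °C. Antibody overnight at 4 °C, HRP-anti-mouse IgG 2 h at RT. TMB 30 min, H2SO4 stop, A450. Antibody concentration set separately for each antibody.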

[3] = tested on: Calu-3 lung adenocarcinoma cells; test: Flow cytometry binding to Calu-3; type: cell-based, human
Outline: as §1

[4] = tested on: T-47D breast cancer cells; test: Flow cytometry binding to T-47D; type: cell-based, human
Outline: as §1

[5] = tested on: A549 lung adenocarcinoma epithelial cells; test: Flow cytometry binding to A549; type: cell-based, human
Outline: as §1

[6] = tested on: 184A1 mammary epithelial cells; test: Flow cytometry binding to 184A1; type: cell-based, human
Outline: as §1

B1: PankoMab: anti-MUC1 antibody (Glycotope, Germany), established using desialylated MUC1 as the immunogen (antibody, chains of the INN, looked up, V domains shown)
VH: EVQLVESGGGLVQPGGSMRLSCVASGFPFSNYWMNWVRQAPGKGLEWVGEIRLKSNNYTTHYAESVKGRFTISRDDSKNSLYLQMNSLKTEDTAVYYCTRHYYFDYWGQGTLVTVSS
VL: DIVMTQSPLSNPVTPGEPASISCRSSKSLLHSNGITYFFWYLQKPGQSPQLLIYQMSNLASGVPDRFSGSGSGTDFTLRISRVEAEDVGVYYCAQNLELPPTFGQGTKVEIK
Binding to H292 (in words) [1]: hardly bound
Tandem-repeat dependence of binding [2]: tandem-repeat-dependent manner
Binding to Calu-3 (in words) [3]: hardly bound
Binding to T-47D (in words) [4]: bound only to T-47D
Binding to A549 (in words) [5]: hardly bound
Binding to 184A1 (in words) [6]: hardly bound
